This is an account of results in ChEMBL document CHEMBL1212886, “New N-(phenoxydecyl)phthalimide derivatives displaying potent inhibition activity towards alpha-glucosidase” (Bioorg Med Chem, 2010).

Calls of active or inactive are those of the source. The calls are words filed in the database; no cut-off is given here.

Test [1] can be described thus: Inhibition of Saccharomyces cerevisiae alpha-glucosidase after 10 mins. Summed up:
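Yeast α-glucosidase, 25 mU/mL final, in 10 mM phosphate buffer pH 7.28, preincubated with test compound (DMSO) 5 min at 37 °C. p-NPG substrate 80 μM final; stopped after 10 min with 0.5 M Na2CO3; 4-nitrophenol read at 400 nm against DMSO control. Eight concentrations; triplicate, at least two runs; IC50 taken graphically from percent activity vs log concentration.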

Test [2] relates to Canavalia ensiformis. The test is described as follows: Inhibition of Canavalia ensiformis alpha-mannosidase at 25 uM after 10 mins. Summed up:
(§1)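 Enzyme 12.5 mU per sample in buffer: β-glucosidase, 50 mM sodium citrate pH 5.0; α-mannosidase, 10 mM sodium acetate pH 4.5; α-galactosidase, 50 mM potassium phosphate pH 6.5. Compound in DMSO at 25 µM, preincubated 5 min at 37 °C; substrate added at 80 μM final; stopped after 10 min with 1 M Na2CO3. Absorbance compared with DMSO control; triplicate.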

The subject of test [3] is Prunus dulcis. The test is described as follows: Inhibition of almond beta-glucosidase at 25 uM after 10 mins. Summed up:
as §1

The test system of test [4] is SH-SY5Y. The test can be described thus: Cytotoxicity against human SH-SY5Y cells after 2 hrs by MTT assay. The format is functional, cell-based. Summed up:
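SH-SY5Y neuroblastoma cells exposed to compound at 5 μM and at a second concentration for 2 h. MTT (5 mg/mL in DMEM + 10% FBS) then added, 4 h at 37 °C. Supernatant removed, formazan dissolved in DMSO, absorbance read at 540 nm. Sextuplicate, repeated twice.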

Test [5] has as its target Alpha-galactosidase (Coffea arabica) (UniProt Q42656). The test is described as follows: Inhibition of green coffee bean alpha-galactosidase at 25 uM after 10 mins. Summed up: as §1

Sequence of Alpha-galactosidase (Coffea arabica) (Q42656 16-378 limits assumed): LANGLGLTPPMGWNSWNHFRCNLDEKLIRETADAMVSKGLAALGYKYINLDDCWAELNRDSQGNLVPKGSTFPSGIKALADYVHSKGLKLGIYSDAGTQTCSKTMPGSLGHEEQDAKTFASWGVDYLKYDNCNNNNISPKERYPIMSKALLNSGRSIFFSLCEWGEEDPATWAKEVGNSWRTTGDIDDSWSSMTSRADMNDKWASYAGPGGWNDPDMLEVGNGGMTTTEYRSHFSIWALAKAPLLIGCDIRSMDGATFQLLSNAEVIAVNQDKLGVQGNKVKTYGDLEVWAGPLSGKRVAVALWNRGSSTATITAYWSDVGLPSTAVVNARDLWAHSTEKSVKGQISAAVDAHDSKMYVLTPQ

The molecule `Cc1ccc(Cl)cc1OCCCCCCCCCCN1C(=O)c2ccccc2C1=O` came in with an IC50 in test [1] of 910 nM.

Molecule `O=C1c2ccccc2C(=O)N1CCCCCCOc1ccccc1` came in with an IC50 in test [1] of 10300 nM. As for `O=C1c2ccccc2C(=O)N1CCCCCCCCCCOc1cc(Cl)c(Cl)cc1[N+](=O)[O-]`, the inhibition entry in test [2], in test [3], in test [4] and in test [5] was “inactive” each time. Further, the IC50 in test [1] stood at 520 nM. In test [1], `O=C1c2ccccc2C(=O)N1CCCCCCCCCCOc1ccc(Cl)c(Cl)c1` registered an IC50 of 1000 nM. That is a single-digit micromolar value. For the molecule `O=C1c2ccccc2C(=O)N1CCCOc1cccc(Cl)c1Cl`, the IC50 in test [1] is 15000 nM.

With `O=C1c2ccccc2C(=O)N1CCOc1ccc(Cl)cc1`, the IC50 in test [1] came out at 94000 nM. This IC50 is about 6.3-fold higher than that of the molecule before.

`Cc1cc(Cl)ccc1OCCN1C(=O)c2ccccc2C1=O` gave an IC50 in test [1] of 14800 nM. This IC50 is about 6.4-fold lower than that of the molecule before.

For the molecule `O=C1c2ccccc2C(=O)N1CCCCCCCCCCOc1c(Cl)cc(Cl)cc1[N+](=O)[O-]`, the inhibition result in test [2], in test [3], in test [4] and in test [5] was “inactive” each time. In test [1], this molecule gave an IC50 of 750 nM. `Cc1cc(Cl)c([N+](=O)[O-])c(C)c1OCCCCCCCCCCN1C(=O)c2ccccc2C1=O` showed an IC50 in test [1] of 3600 nM.

In test [1], `O=C1c2ccccc2C(=O)N1CCOc1ccccc1` came in with an IC50 of 296000 nM. On to `O=C1c2ccccc2C(=O)N1CCCCCCCCCCOc1cccc(Cl)c1`, for which half-maximal inhibition in test [1] (IC50) was put at 1090 nM. For the molecule `O=C1c2ccccc2C(=O)N1CCCCCCCCCCOc1ccc(Cl)cc1[N+](=O)[O-]`, the inhibition entry in test [2], in test [3], in test [4] and in test [5] was “inactive” each time. The molecule also yielded an IC50 in test [1] of 475 nM. In turn, `Cc1cc(Cl)cc(C)c1OCCCCCCCCCCN1C(=O)c2ccccc2C1=O` yielded an IC50 in test [1] of 1340 nM. For `Cc1cc([N+](=O)[O-])c(Cl)cc1OCCCCCCCCCCN1C(=O)c2ccccc2C1=O`, the inhibition entry in test [2], in test [3], in test [4] and in test [5] was “inactive” in each case. Besides, the IC50 in test [1] worked out at 650 nM. With `O=C1c2ccccc2C(=O)N1CCCCCCCCCCOc1ccc(Cl)cc1`, half-maximal inhibition in test [1] (IC50) required 1200 nM. On the same count and under the same terms, for `O=C1c2ccccc2C(=O)N1CCCCCCCCCCOc1ccc(Cl)cc1Cl` the value was 1190 nM. In turn, `O=C1c2ccccc2C(=O)N1CCCCCCCCCCOc1ccc([N+](=O)[O-])cc1[N+](=O)[O-]` returned an IC50 in test [1] of 970 nM. This IC50 and that of the molecule before are within 1.5-fold of each other. In turn, `OC[C@H]1NC[C@H](O)[C@@H](O)[C@@H]1O` [DUVOGLUSTAT] gave an IC50 in test [1] of 52000 nM. On the same count and under the same terms, in the case of `Cc1cc(Cl)ccc1OCCCN1C(=O)c2ccccc2C1=O` it was 8900 nM. On the same count and under the same terms, in the case of `Cc1cc(Cl)cc(C)c1OCCN1C(=O)c2ccccc2C1=O` it was 13000 nM. Same read-out and setting: for `O=C1c2ccccc2C(=O)N1CCCCCOc1ccccc1` the value was 20200 nM. In turn, `O=C1c2ccccc2C(=O)N1CCCCCCCCCCOc1cccc([N+](=O)[O-])c1` yielded a concentration for half-maximal inhibition (IC50) in test [1] of 1080 nM. Compared with the last molecule, the IC50 is about 19-fold lower. Still for that read-out and setting: in the case of `O=C1c2ccccc2C(=O)N1CCCCCCCCCCOc1ccccc1[N+](=O)[O-]` it was 1780 nM. The same measure, in the same setting: for `O=C1c2ccccc2C(=O)N1CCCCCCCCCCOc1ccc([N+](=O)[O-])c(C(F)(F)F)c1` the value was 830 nM; for `O=C1c2ccccc2C(=O)N1CCCCCCCCCOc1ccccc1`, 3040 nM.

`O=C1c2ccccc2C(=O)N1CCCCCCCCCCOc1ccccc1` had an IC50 in test [1] of 2500 nM.

Consider `O=C1c2ccccc2C(=O)N1CCCCCCCCCCOc1ccc(C(F)(F)F)cc1`, for which half-maximal inhibition in test [1] (IC50) required 830 nM. Compared with the last molecule, the IC50 is about 3-fold lower. Molecule `O=C1c2ccccc2C(=O)N1CCCCOc1ccccc1` registered a half-maximal inhibitory concentration (IC50) in test [1] of 33000 nM. The same measure, in the same setting: for `O=C1c2ccccc2C(=O)N1CCCOc1ccc(Cl)cc1` the value was 59000 nM; for `O=C1c2ccccc2C(=O)N1CCCOc1ccccc1`, 240000 nM; for `Cc1cc(Cl)cc(C)c1OCCCN1C(=O)c2ccccc2C1=O`, 9500 nM. Same read-out and setting: in the case of `Cc1ccc(OCCCCCCCCCCN2C(=O)c3ccccc3C2=O)cc1` it was 2100 nM; in that of `O=C1c2ccccc2C(=O)N1CCCCCCCCOc1ccccc1`, 6500 nM. With `Cc1cc([N+](=O)[O-])cc(C)c1OCCCCCCCCCCN1C(=O)c2ccccc2C1=O`, in test [1], it took 1320 nM to reach half-maximal inhibition (IC50). Regarding `O=C1c2ccccc2C(=O)N1CCCCCCCCCCOc1ccc(C(F)(F)F)cc1[N+](=O)[O-]`, in test [1], the IC50 worked out at 1310 nM. The same measure, in the same setting: in the case of `O=C1c2ccccc2C(=O)N1CCCOc1ccc(Cl)c(Cl)c1` it was 7550 nM; in that of `Cc1cccc(C)c1OCCCCCCCCCCN1C(=O)c2ccccc2C1=O`, 3250 nM; in that of `O=C1c2ccccc2C(=O)N1CCCCCCCCCCOc1ccc([N+](=O)[O-])cc1`, 860 nM.

The term IC50 denotes the concentration at which inhibition is half-maximal.
